{"data": "Published values gathered from unrelated publications", "target": "Fibroblast growth factor receptor 4 (FGFR4, Homo sapiens, UniProt P22455)", "note": "Each line is one published result; the experiments were not run side by side."}
{"SMILES": "N[C@@H]1CCN(c2nccc(-c3cnn4ncccc34)n2)C1", "assay": "binding", "setting": "1 µM", "remaining binding": "96%"}
{"SMILES": "O=C(NCC1CCOCC1)c1n[nH]cc1NC(=O)c1c(F)cccc1F", "assay": "binding, competition with immobilised ligand", "setting": "1 µM", "remaining binding": "100%"}
{"SMILES": "O=C(NS(=O)(=O)c1ccc(NCC2CCOCC2)c([N+](=O)[O-])c1)c1ccc(N2CCN(Cc3ccc(C(F)(F)F)cc3-c3ccc(Cl)cc3)CC2)cc1Oc1cnc2[nH]ccc2c1", "assay": "cell-free assay, competition with immobilised ligand", "setting": "1 µM", "remaining binding": "96%"}
{"SMILES": "Nc1ncc2c(n1)-c1c([nH]c3ccc(C#CC4CC4)cc13)CCCC2", "assay": "binding, competition with immobilised ligand", "setting": "1 µM", "remaining binding": "98%"}
{"SMILES": "COc1ncc2cc3ccccc3nc2c1C#N", "assay": "cell-free assay, competition with immobilised ligand", "setting": "5 µM", "remaining binding": "88%"}
{"SMILES": "O=C(c1ccc(Nc2ncc(Cl)c(-c3ccc(Cl)s3)n2)cc1)N1CCC(N2CCCC2)CC1", "assay": "binding, competition with immobilised ligand", "setting": "1 µM", "remaining binding": "60%"}
{"SMILES": "CS(=O)(=O)c1cc(C2(NC(=O)c3cncc4c3cnn4-c3ccc(F)cc3)CC2)ccn1", "assay": "cell-free assay, competition with immobilised ligand", "setting": "1 µM", "remaining binding": "74%"}
{"SMILES": "FC(F)(F)Oc1cccc(-c2cnc3ccc(-c4ccncc4)nn23)c1", "assay": "cell-free assay, competition with immobilised ligand", "setting": "5 µM", "remaining binding": "98%"}
{"SMILES": "C[C@@H]1CN(c2cc(-c3nn(C)c4ccc(OC5(C)CC5)cc34)ncn2)C[C@H](C)O1", "assay": "cell-free assay, competition with immobilised ligand", "setting": "1 µM", "remaining binding": "100%"}
{"SMILES": "COc1cnc(Nc2cccc(S(N)(=O)=O)c2)nc1N1CCN(c2ccccc2)CC1", "assay": "binding, competition with immobilised ligand", "setting": "1 µM", "remaining binding": "98%"}
{"SMILES": "CS(=O)(=O)NCC[C@H](NC(=O)c1cncc2c1cnn2-c1ccc(F)cc1)c1ccnc(S(C)(=O)=O)c1", "assay": "cell-free assay, competition with immobilised ligand", "setting": "1 µM", "remaining binding": "100%"}
{"SMILES": "Cc1cnn2ncc(-c3ccnc(N(C)C)n3)c2c1", "assay": "binding", "setting": "1 µM", "remaining binding": "97%"}
{"SMILES": "O=C(NCCCN1CCOCC1)c1ccc(Nc2ncc(Cl)c(-c3ccc(Cl)s3)n2)cc1", "assay": "binding, competition with immobilised ligand", "setting": "1 µM", "remaining binding": "89%"}
{"SMILES": "CC1CCCN1c1nccc(-c2cnn3ncccc23)n1 (stereo not shown)", "assay": "binding", "setting": "1 µM", "remaining binding": "100%"}
{"SMILES": "CNC(=O)[C@@H]1CC[C@@H](n2c(-c3ccc4cnccc4c3)nc3ccc(C(=O)NCc4cccc(C(N)=O)c4)cc32)C1", "assay": "binding, competition with immobilised ligand", "setting": "1 µM", "remaining binding": "100%"}
{"SMILES": "C[C@H](c1ccc(F)cc1)N(Cc1cccc(C(=O)O)c1)C(=O)c1cnc2ccccc2c1", "assay": "cell-free assay, competition with immobilised ligand", "setting": "1 µM", "remaining binding": "91%"}
{"SMILES": "c1cnn2ncc(-c3ccnc(N4CCC45COC5)n3)c2c1", "assay": "binding", "setting": "1 µM", "remaining binding": "91%"}
{"SMILES": "O=C(c1ccc(Nc2nccc(-c3cc4ccccc4s3)n2)cc1)N1CCC(N2CCCC2)CC1", "assay": "binding, competition with immobilised ligand", "setting": "1 µM", "remaining binding": "99%"}
{"SMILES": "CN(C)c1nccc(-c2cnn3ncccc23)n1", "assay": "binding", "setting": "1 µM", "remaining binding": "100%"}
{"SMILES": "CCOCCn1cc(C(=O)Nc2ccc(-n3nc(-c4cccnc4)cc3C(F)(F)F)cn2)ccc1=O", "assay": "cell-free assay, competition with immobilised ligand", "setting": "1 µM", "remaining binding": "100%"}
{"SMILES": "c1cncc(-c2cccc(Nc3nccc(NC4CCCCC4)n3)c2)c1", "assay": "binding, competition with immobilised ligand", "setting": "10 µM", "remaining binding": "94%"}
{"SMILES": "C[C@@H]1CCN(c2nccc(-c3cnn4ncccc34)n2)C1", "assay": "binding", "setting": "1 µM", "remaining binding": "100%"}
